In the library only some 2.4% were active in any assay of this set; here they are far more common.
STEP block: STEP (human) phosphatase inhibition. recombinant STEP, OMFP fluorogenic substrate, fluorescence. P54829. AID 588621. inhibition, % at 20 µM. hit rate 0.25% among 360,000;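 active means inhibition at 20 µM, scaled per plate between control wells, above about 37%, limit read from the data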
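Also added – OMFP at 25 µM · Test system – STEP tyrosine phosphatase · Technique – FITC-channel fluorescence of OMFP product · Schedule – 20 min at room temperature, dark · Evaluation – control-normalized % inhibition with plate pattern correction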
SUMO1-SIM PPI: modulators of human SUMO1-mediated protein-protein interactions | SUMO1 binding to a labelled peptide, TR-FRET, 1 h | inhibition, % at 20 µM | hit rate 0.33% among 360,000 | AID 602429; in the data active means inhibition above about 37%
Target sequence (P63165 whole entry, looked up): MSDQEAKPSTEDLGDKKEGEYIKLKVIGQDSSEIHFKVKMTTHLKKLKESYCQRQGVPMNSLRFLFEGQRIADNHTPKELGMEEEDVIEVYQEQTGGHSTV
Scp1 inh: inhibitors of human Scp-1 phosphatase; Recombinant Scp1, phosphopeptide, malachite green phosphate absorbance; inhibition, % at 20 µM; hit rate 0.88% among 340,000;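 active means inhibition above about 50% at 20 µM, limit read from the data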
Target sequence (Q9GZU7 76-261 limits assumed): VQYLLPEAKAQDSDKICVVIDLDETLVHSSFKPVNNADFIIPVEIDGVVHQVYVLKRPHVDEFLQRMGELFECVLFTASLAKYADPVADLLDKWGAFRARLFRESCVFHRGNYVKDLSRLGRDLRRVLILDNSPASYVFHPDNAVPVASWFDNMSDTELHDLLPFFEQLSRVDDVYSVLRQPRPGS
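Test system – truncated SCP-1 phosphatase (76-261aa) · Reagent – Phosphorylated 17-residue peptide substrate · Incubation – 45 min room-temperature reaction, 5 min colour, 30 min stabiliser · Detection – colorimetric phosphate reagent with accelerator and stabiliser, absorbance at 630 nm · Measure – % inhibition at 20 µM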
DNMT1 block: inhibitors of human DNMT1. hit rate 0.83% among 360,000. P26358. inhibition (reported as % activation of signal), % at 10 µM. DNMT1 molecular beacon, Hinp1I cleavage, fluorescence; in the data active means inhibition above about 50%
LMPTP block: blocks human LMPTP phosphatase. hit rate 0.22% among 360,000. inhibition, % at 20 µM. recombinant LMPTP-A, OMFP fluorogenic substrate, fluorescence intensity. AID 651560;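 active means compounds that cut the enzyme signal by at least half of the control window in the single-dose screen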
Target sequence (P24666 whole entry, looked up): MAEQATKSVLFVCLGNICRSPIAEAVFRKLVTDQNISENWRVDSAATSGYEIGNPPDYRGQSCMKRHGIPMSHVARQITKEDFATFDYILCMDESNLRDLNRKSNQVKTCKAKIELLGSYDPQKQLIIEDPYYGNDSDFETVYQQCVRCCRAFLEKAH
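Test system: LMPTP-A, protein tyrosine phosphatase of low molecular weight; Input: 0.625 nM enzyme; Incubation: 50 min dark incubation at room temperature; Signal: endpoint fluorescence intensity from OMFP dephosphorylation; Read-out basis: % inhibition versus control wells.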
NadD inh: inhibitors of Staphylococcus aureus NadD; purified NadD enzyme, colorimetric absorbance read-out; hit rate 0.78% among 360,000; inhibition, % at 20 µM; in the data active means inhibition above about 26%
DNMT1 interf DR: beacon fluorescence artifact, dose response counter-screen; shares compounds with DNMT1 block; molecular beacon fluorescence, spectral interference counter-screen; IC50, µM; 200 tested, under 10 active; AID 602382; call rule not given here
DNMT1 confirm: confirmation of human DNMT1 inhibitors; shares compounds with DNMT1 block; DNMT1 molecular beacon HinP1I cleavage, fluorescence; inhibition, % at 10 µM; hit rate 8% among 2,300; AID 602385;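 active means average inhibition of at least 30% in the single-concentration confirmation test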
Beacon interf: beacon fluorescence artifact counter-screen; shares compounds with DNMT1 block; DNMT1 molecular beacon spectral interference counterscreen, fluorescence 485/520; activation (fluorescence interference), % at 10 µM; hit rate 1% among 2,300;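 active means activation of at least 30% at 10 µM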;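 further: DNMT1 catalytic domain with a HinP1I cleavage step and a FAM/dabcyl DNA beacon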
Large screens that a line does not name were inactive (follow-up assays come after a bar, where shown).

O=[N+]([O-])c1cccc(/C=N/Nc2nnc(-c3ccccc3)c(-c3ccccc3)n2)c1	none
CCCCCCc1cc2cc(S(=O)(=O)c3ccc(C)cc3)c(=O)oc2cc1O	none
CCOc1ncccc1C(=O)Nc1ncc(C)s1	none
Oc1cccc(-c2sc3ccccc3c2-c2ccc(OCCN3CCCCC3)cc2)c1	none (no result: STEP block, Scp1 inh, DNMT1 block)
O=C(O)CN1C(=O)/C(=C\c2cc(Br)ccc2OCc2ccc(Cl)cc2)SC1=S	SUMO1-SIM PPI 61, DNMT1 block 61 | DNMT1 interf DR inactive | DNMT1 confirm 56 | Beacon interf inactive
Cc1nn(Cc2ccc(F)cc2)c(C)c1NC(=O)c1cnn2cccnc12	none
Cn1cc(P(=S)(N2CCOCC2)N2CCOCC2)cc1P(=O)(N1CCOCC1)N1CCOCC1	none
COC(=O)C1CCN(C(=O)CSc2nc3nc(C)cc(C)n3n2)CC1	DNMT1 block 63 | DNMT1 confirm inactive | Beacon interf inactive
CCc1nnc(NS(=O)(=O)c2ccc(NC(=S)NC(=O)/C=C/c3ccc(C(C)C)cc3)cc2)s1	DNMT1 block 62, NadD inh 69 | DNMT1 interf DR inactive | DNMT1 confirm 33 | Beacon interf inactive
Cc1ccc(C)n1-c1sc2c(c1C(=O)O)CCCC2	DNMT1 block 97 | DNMT1 confirm inactive | Beacon interf inactive
Cc1cccc(OCC(=O)Nc2ccc3c(c2)nc(CN2CCCCC2)n3C)c1	none
O=C(Nc1nnc(-c2ccccc2F)s1)Nc1ccccc1F	DNMT1 block 53 | DNMT1 confirm inactive | Beacon interf inactive
O=C(NCCN1CCCC1)C1CCN(S(=O)(=O)N2CCC3(CC2)OCCO3)CC1	none
COc1cccc2cc(-c3cc(=O)oc4cc(C)c(OCC(C)=O)cc34)oc12	DNMT1 block 63 | DNMT1 confirm inactive | Beacon interf inactive
O=S(=O)(NCc1ccco1)c1ccc(S(=O)(=O)N2CCCC2)cc1	none
CCNCC(O)COCC(O)CNCC (stereo unspecified)	none
C=CCn1c(SCC(=O)c2[nH]c(C)c(C(=O)OCC)c2C)nc2scc(-c3ccccc3)c2c1=O	DNMT1 block 57.3 | DNMT1 confirm inactive | Beacon interf inactive
O=C(NC(=S)Nc1cc(S(=O)(=O)N2CCOCC2)ccc1N1CCOCC1)c1ccco1	DNMT1 block 60 | DNMT1 confirm inactive | Beacon interf inactive
CCn1c(SCC(=O)NC(=O)NCc2ccco2)nc2sc(C)c(C)c2c1=O	SUMO1-SIM PPI 50, DNMT1 block 78 | DNMT1 confirm inactive | Beacon interf inactive
CC1(C(=O)Nc2ccc3nc[nH]c3c2)CCN1C(=O)C1(c2ccccc2)CC1 (stereo unspecified)	DNMT1 block 101 (no result: Scp1 inh) | DNMT1 confirm inactive | Beacon interf inactive
Cc1ccc(-n2cccc2/C=C2/C(=N)N3C(=NC2=O)SN=C3S(C)(=O)=O)cc1Cl	DNMT1 block 84 | DNMT1 interf DR inactive | DNMT1 confirm 37 | Beacon interf inactive
COC(=O)c1ccc(-c2nc3cc(Cl)c(N)cc3s2)cc1	DNMT1 block 56 | DNMT1 confirm inactive | Beacon interf inactive
OCCCN=C1CCCc2c1[nH]c1ccc(Cl)cc21	none
O=C(NNc1cc(N2CCCC2)nc(N2CCCC2)n1)c1ccc([N+](=O)[O-])cc1	SUMO1-SIM PPI 37, DNMT1 block 56 | DNMT1 confirm inactive | Beacon interf inactive
CC(C)NS(=O)(=O)c1ccc(Br)c(C(=O)OC(C)C(=O)NC2CCCCC2C)c1 (stereo unspecified)	none
COc1cccc(N2CC34C=CC(O3)C(C(=O)O)C4C2=O)c1 (stereo unspecified)	DNMT1 block 53.2 | DNMT1 confirm inactive | Beacon interf inactive
CCS(=O)(=O)C1=NN2C(=N)/C(=C\c3ccc(SCc4ccco4)o3)C(=O)N=C2S1	SUMO1-SIM PPI 50, Scp1 inh 77, DNMT1 block 99 | DNMT1 interf DR inactive | DNMT1 confirm 50 | Beacon interf inactive
Cc1cc(=O)oc2cc(OCC(=O)N/N=C/c3ccccc3O)ccc12	DNMT1 block 61.5 | DNMT1 confirm inactive | Beacon interf inactive
O=C(Nc1ccccc1F)c1ccc(Br)o1	DNMT1 block 69 | DNMT1 confirm inactive | Beacon interf inactive
COc1ccc(C2c3c(-c4ccccc4O)n[nH]c3C(=O)N2Cc2ccco2)cc1 (stereo unspecified)	DNMT1 block 66 | DNMT1 confirm inactive | Beacon interf inactive
CCc1nc(N=Nc2c(O)[nH]c3ccccc23)c2c3c(sc2n1)CCC3	DNMT1 block 64 | DNMT1 confirm inactive | Beacon interf inactive
COc1ccc(OC)c2c1C(=O)c1ccccc1C2=O	none (no result: STEP block, SUMO1-SIM PPI, DNMT1 block, LMPTP block, NadD inh)
CC(C(=O)NN=C(c1ccccc1)c1ccccc1)N1CCCC1 (stereo unspecified)	none
COC(=O)c1ccc(CO/N=C/c2cccc([N+](=O)[O-])c2)cc1	none
CCCn1c(N)c(N(CCOC)C(=O)c2cc(Cl)nc3ccccc23)c(=O)[nH]c1=O	none
C=CCn1c(SCC(=O)NC(=O)NCc2ccco2)nc2sc(CC)cc2c1=O	DNMT1 block 62 | DNMT1 confirm inactive | Beacon interf inactive
CCc1c(C)nc2cc(-c3ccc(Cl)cc3)[nH]n2c1=O	none
COc1cccc(/C=C2/SC(=S)N(CC(=O)NNC(=O)c3ccccc3O)C2=O)c1	none
O=C(COc1ccc(Br)cc1)Nc1ccc(N2CCOCC2)cc1N1CCOCC1	DNMT1 block 55 | DNMT1 confirm inactive | Beacon interf inactive
CC(=O)Nc1ccc(NC(=O)C(C)OC(=O)c2ccc3c(c2)OCCO3)cc1 (stereo unspecified)	none
CC(C)Cn1c(N)c(C(=O)NCC2CCCO2)c2nc3ccccc3nc21 (stereo unspecified)	DNMT1 block 74 | DNMT1 confirm inactive | Beacon interf inactive
CC(C)(C)C(=O)NC1(C(F)(F)F)NC(=O)N(CCc2ccccc2)C1=O (stereo unspecified)	none
CN1C(=O)/C(=C/c2ccccc2OCc2ccc(C(=O)O)cc2)NC1=S	none
Cc1ccc(OCC(=O)c2cc(C)n(Cc3cccs3)c2C)c([N+](=O)[O-])n1	none
COCCN(C(=O)COC(=O)/C=C/c1ccc(SC)cc1)c1c(N)n(Cc2ccccc2)c(=O)[nH]c1=O	none
